Assay results: ChEMBL document CHEMBL2203249, “Optimization of a small tropomyosin-related kinase B (TrkB) agonist 7,8-dihydroxyflavone active in mouse models of depression” (J Med Chem, 2012)
Calls of active or inactive are those of the source. The calls are words filed in the database; no cut-off is given here.

Tests used:
[1] = Drug recovery in human plasma at 5 uM; type: ADME, cell-free; conditions: read-out: Drug uptake
In short: (§1)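 Human plasma protein binding was tested at 5 μM, reporting fraction unbound, fraction bound and recovery. The assay was run by a contract lab.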

Plasma = test: Fraction unbound in human plasma at 5 uM; type: ADME, cell-free; in short: as §1
CYP1A2 = target: T1, CYP1A2 (Homo sapiens, UniProt P05177); test: Inhibition of CYP1A2 at 30 uM; type: ADME
T1 sequence (P05177 whole entry): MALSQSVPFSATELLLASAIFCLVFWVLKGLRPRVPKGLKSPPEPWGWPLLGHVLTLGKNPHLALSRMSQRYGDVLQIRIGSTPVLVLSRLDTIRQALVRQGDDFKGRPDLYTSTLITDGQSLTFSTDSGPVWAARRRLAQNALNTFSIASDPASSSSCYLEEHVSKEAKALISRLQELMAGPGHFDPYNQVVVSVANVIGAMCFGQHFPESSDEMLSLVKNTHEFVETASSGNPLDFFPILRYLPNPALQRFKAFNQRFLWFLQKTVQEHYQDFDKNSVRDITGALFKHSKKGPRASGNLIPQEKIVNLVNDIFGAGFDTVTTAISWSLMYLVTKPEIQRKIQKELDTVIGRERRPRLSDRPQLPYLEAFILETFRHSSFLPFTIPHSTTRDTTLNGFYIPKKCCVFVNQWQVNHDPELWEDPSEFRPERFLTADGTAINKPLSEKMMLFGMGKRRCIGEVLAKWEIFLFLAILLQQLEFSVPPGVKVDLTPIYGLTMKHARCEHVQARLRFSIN
In short: (§2)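 CYP inhibition was tested at 3 and 30 μM and reported as percent inhibition. The assay was run by a contract lab.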

CYP2D6 [2] = target: T2, CYP2D6 (Homo sapiens, UniProt P10635); test: Inhibition of CYP2D6 at 30 uM; type: ADME
T2 sequence (P10635 whole entry): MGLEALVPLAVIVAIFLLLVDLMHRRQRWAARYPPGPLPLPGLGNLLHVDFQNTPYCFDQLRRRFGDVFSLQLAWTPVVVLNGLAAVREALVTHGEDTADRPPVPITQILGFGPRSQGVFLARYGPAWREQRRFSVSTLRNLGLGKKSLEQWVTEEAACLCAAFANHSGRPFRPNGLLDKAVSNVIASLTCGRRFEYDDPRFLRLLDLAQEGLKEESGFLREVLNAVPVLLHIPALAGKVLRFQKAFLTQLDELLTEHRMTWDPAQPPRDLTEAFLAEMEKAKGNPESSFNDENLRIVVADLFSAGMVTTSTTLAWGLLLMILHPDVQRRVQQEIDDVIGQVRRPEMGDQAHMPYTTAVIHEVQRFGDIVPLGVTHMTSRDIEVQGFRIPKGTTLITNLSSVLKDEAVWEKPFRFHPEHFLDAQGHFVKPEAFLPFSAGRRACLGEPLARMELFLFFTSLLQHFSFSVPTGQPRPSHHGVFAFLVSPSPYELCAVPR

CYP2D6 [3] = target: T2, CYP2D6; test: Inhibition of CYP2D6 at 3 uM; type: ADME
CYP2C19 = CYP2C19 (Homo sapiens, UniProt P33261); test: Inhibition of CYP2C19 at 30 uM; type: ADME; in short: as §2
Sequence of CYP2C19 (P33261 whole entry): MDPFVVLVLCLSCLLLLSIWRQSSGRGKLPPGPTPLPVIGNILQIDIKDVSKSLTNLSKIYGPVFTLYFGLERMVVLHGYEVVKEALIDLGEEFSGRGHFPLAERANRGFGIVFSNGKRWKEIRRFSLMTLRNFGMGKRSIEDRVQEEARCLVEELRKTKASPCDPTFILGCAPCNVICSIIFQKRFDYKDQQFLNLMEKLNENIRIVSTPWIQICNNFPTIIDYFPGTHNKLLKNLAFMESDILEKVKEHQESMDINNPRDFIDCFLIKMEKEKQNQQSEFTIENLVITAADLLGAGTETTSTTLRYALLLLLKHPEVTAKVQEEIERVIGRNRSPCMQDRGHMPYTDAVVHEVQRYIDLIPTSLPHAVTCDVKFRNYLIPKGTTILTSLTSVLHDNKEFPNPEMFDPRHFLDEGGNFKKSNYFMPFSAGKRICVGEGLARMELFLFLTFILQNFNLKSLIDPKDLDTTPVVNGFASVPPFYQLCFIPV

CYP3A4 [4] = target: T3, CYP3A4 (Homo sapiens, UniProt P08684); test: Inhibition of CYP3A4 at 3 uM using testosterone substrate; type: ADME; conditions: probe testosterone
T3 sequence (P08684 whole entry): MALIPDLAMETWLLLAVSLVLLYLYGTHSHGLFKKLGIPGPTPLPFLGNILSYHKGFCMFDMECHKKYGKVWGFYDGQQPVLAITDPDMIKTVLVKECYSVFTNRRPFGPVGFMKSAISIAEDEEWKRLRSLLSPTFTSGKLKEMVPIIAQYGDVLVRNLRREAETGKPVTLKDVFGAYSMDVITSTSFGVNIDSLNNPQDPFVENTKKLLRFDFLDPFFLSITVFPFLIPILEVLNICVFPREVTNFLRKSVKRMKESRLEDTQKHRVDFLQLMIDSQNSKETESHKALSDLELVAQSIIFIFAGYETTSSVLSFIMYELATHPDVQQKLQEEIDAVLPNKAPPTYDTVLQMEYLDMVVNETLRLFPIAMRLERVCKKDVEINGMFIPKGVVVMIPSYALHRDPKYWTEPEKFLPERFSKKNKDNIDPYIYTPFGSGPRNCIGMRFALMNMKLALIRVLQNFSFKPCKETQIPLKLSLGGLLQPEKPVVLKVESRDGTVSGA

CYP2C9 = CYP2C9 (Homo sapiens, UniProt P11712); test: Inhibition of CYP2C9 at 30 uM; type: ADME; in short: as §2
Sequence of CYP2C9 (P11712 whole entry): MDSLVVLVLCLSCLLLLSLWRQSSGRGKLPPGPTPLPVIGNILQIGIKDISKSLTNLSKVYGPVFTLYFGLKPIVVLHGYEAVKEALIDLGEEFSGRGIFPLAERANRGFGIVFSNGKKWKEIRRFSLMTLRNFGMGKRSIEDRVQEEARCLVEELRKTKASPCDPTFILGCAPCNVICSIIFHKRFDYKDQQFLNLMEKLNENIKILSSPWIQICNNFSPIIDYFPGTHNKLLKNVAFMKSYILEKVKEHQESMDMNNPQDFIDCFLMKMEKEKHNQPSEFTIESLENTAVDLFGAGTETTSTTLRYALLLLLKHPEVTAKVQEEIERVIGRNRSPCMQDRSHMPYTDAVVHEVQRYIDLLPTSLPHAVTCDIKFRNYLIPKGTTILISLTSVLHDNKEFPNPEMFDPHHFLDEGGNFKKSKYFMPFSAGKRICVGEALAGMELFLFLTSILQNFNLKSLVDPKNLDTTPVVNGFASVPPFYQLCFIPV

CYP3A4 [5] = target: T3, CYP3A4; test: Inhibition of CYP3A4 at 30 uM using testosterone substrate; type: ADME; conditions: probe testosterone
CYP3A4 [6] = target: T3, CYP3A4; test: Inhibition of CYP3A4 at 30 uM using modazolam substrate; type: ADME; conditions: probe midazolam (printed: modazolam)
Liver microsomes = test: Metabolic stability in human liver microsomes assessed as formation of reactive metabolites at 1 uM after 1 hr; type: ADME, Microsome
[7] = Metabolic stability in human liver microsomes assessed as remaining parent compound at 1 uM after 1 hr in the absence of […]; type: ADME, Microsome; conditions: read-out: Stability
In short: (§3)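 Human liver microsomes were incubated with test compound at 1 μM for 1 h. Percent parent remaining was measured with cofactor and in a cofactor-free control. The work was done by a contract lab.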

[8] = Metabolic stability in human liver microsomes assessed as remaining parent compound at 1 uM after 1 hr in the presence of […]; type: ADME, Microsome; conditions: read-out: Stability; in short: as §3
HepG2 [9] = test: Genotoxicity in human HepG2 cells assessed as micronuclei formation at 50 uM after 24 hrs by DAPI staining; type: toxicity, cell-based; conditions: hepg2, 24 h
In short: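 HepG2 cells were exposed to 50 μM for 24 h, with benzo(a)pyrene as positive control. Cells were swollen in hypotonic KCl/NaCl for 10 min at 37°C, fixed in methanol/acetic acid 3:1 and stained with DAPI at 2 μg/ml. Three independent experiments, one-way ANOVA.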

HepG2 [10] = test: Cytotoxicity against human HepG2 cells assessed as cell death upto 100 uM after 24 hrs by LDH assay; type: cell-based; conditions: hepg2, 24 h
In short: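 HepG2 cells were exposed to a range of concentrations up to 100 μM for 24 h, and cytotoxicity was measured by LDH release. n=3.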

Mus musculus [11] = test: Agonist activity at TrkB receptor in C57BL/J6 mouse brain assessed as TrkB phosphorylation at tyrosine 816 in hippocampus at 2.5 mg/kg, po […] by Western blotting analysis; type: functional, organism-based; set-up: dose 2.5 mg/kg
In short: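 Male C57BL/6J mice were gavaged with 2.5 mg/kg/day for 21 days, with saline vehicle controls. Hippocampus was collected after the behavioural tests, and BrdU at 100 mg/kg i.p. was given 2 h before sacrifice. Lysates were immunoblotted for p-TrkB, total TrkB and p-Akt, and the p-TrkB/TrkB ratio was determined. Two replicate experiments, Student's t-test.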

Mus musculus [12] = test: Toxicity in C57BL/J6 mouse assessed as increase in locomotion at 2.5 mg/kg, po administered qd for 21 days by locomotor activity assay; type: organism-based; set-up: dose 2.5 mg/kg, route oral; conditions: in vivo, 504 h
In short: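 Male C57BL/6J mice were given compound or saline vehicle by oral gavage once daily for 21 days, with forced swim and tail suspension tests also run. Ambulations (consecutive photobeam breaks) were recorded in automated locomotor chambers for 2 h, binned at 30 min intervals.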

Mus musculus [13] = test: Antidepressant activity in C57BL/J6 mouse assessed as reduction of immobility at 2.5 mg/kg, po administered qd for 21 days recorded in last 4 mins by forced swim test; type: functional; set-up: scale not given: the % may be the effect or the level left
In short: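 Male C57BL/6J mice, 2–3 months old, were gavaged daily for 21 days with drug (5 or 2.5 mg/kg) or saline and adapted to the test room for 2 days. With no preswim, each mouse was placed for 6 min in a 16-cm cylinder of 24 °C water, 14 cm deep. Immobility in the last 4 min was scored blind and compared by unpaired t-test (n=6 or 8).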

Mus musculus [14] = test: Agonist activity at TrkB receptor in C57BL/J6 mouse brain assessed as Akt phosphorylation at serine 473 in hippocampus at 1 mg/kg, po after 2 hrs by immunoblotting analysis; type: functional, organism-based; set-up: dose 1 mg/kg
In short: (§4)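 Hippocampus from male C57BL/6J mice was taken 2 h after a single 1 mg/kg oral dose. Brain was homogenised and ultracentrifuged, and 40 μg supernatant was immunoblotted for p-TrkB, p-Akt and p-MAPK.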

Mus musculus [15] = test: Agonist activity at TrkB receptor in C57BL/J6 mouse brain assessed as TrkB phosphorylation at tyrosine 816 in hippocampus at 1 mg/kg, po after 2 hrs by immunoblotting analysis; type: functional, organism-based; set-up: dose 1 mg/kg; in short: as §4
[16] = target: BDNF/NT-3 growth factors receptor (Rattus norvegicus) (UniProt Q63604); test: Agonist activity at TrkB receptor in rat primary neurons assessed as Akt phosphorylation at 500 nM after 15 mins by immunoblotting analysis; type: functional
Sequence of BDNF/NT-3 growth factors receptor (Rattus norvegicus) (Q63604 whole entry): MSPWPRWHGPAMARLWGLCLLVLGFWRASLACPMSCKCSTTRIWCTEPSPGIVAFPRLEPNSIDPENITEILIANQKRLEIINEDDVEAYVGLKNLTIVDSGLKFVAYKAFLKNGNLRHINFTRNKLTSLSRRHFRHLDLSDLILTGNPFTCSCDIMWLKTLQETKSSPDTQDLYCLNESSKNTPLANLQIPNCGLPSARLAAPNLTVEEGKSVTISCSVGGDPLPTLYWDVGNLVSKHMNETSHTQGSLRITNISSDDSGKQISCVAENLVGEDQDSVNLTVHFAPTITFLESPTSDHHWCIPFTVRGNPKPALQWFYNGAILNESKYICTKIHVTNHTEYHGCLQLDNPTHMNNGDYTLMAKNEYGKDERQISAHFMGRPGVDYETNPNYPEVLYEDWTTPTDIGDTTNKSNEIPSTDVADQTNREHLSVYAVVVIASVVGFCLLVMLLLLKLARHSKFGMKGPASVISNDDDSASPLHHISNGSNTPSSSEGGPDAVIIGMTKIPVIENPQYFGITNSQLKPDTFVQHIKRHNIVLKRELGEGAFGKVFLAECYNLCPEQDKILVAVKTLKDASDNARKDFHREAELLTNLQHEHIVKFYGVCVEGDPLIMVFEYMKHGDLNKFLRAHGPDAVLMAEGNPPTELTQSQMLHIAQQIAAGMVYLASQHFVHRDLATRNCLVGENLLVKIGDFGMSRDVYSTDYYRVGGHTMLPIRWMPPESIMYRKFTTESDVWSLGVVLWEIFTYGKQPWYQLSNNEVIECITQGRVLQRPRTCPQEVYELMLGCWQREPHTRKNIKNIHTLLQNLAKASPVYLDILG
In short: (§5)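 Primary cortical cultures from E17 rat embryos were exposed to 500 nM for 15 min. Lysates were immunoblotted for p-TrkB and p-Akt (20 μg per lane). Two replicate experiments.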

[17] = target: BDNF/NT-3 growth factors receptor (Rattus norvegicus) (UniProt Q63604); test: Agonist activity at TrkB receptor in rat primary neurons assessed as TrkB phosphorylation at tyrosine 816 at 500 nM after 15 mins by immunoblotting analysis; type: functional; in short: as §5
Mus musculus [18] = test: Agonist activity at TrkB receptor in C57BL/J6 mouse brain assessed as TrkB phosphorylation at tyrosine 816 in dentate gyrus at 2.5 mg/kg, po administered qd for 21 days by immunohistochemical staining; type: functional, organism-based; set-up: dose 2.5 mg/kg
In short: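 Mice were gavaged with 2.5 mg/kg/day for 21 days and perfused with 4% paraformaldehyde. Paraffin sections of 6 μm had antigen retrieval by boiling in 10 mM citrate, pH 6.0. Sections were stained with anti-p-TrkB 816 at 1:300 and anti-TrkB at 1:50, with fluorescent secondaries and DAPI, and dentate gyrus was examined.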

| SMILES | remaining at 5 µM [1] [%] | Fu (Plasma) [%] | inhibition at 30 µM (CYP1A2) [%] | inhibition at 30 µM (CYP2D6 [2]) [%] | inhibition at 3 µM (CYP2D6 [3]) [%] | inhibition at 30 µM (CYP2C19) [%] | inhibition at 3 µM (CYP3A4 [4]) [%] | inhibition at 30 µM (CYP2C9) [%] | inhibition at 30 µM (CYP3A4 [5]) [%] | inhibition at 30 µM (CYP3A4 [6]) [%] | Stability (Liver microsomes) | remaining at 1 h, 1 µM [7] [%] | remaining at 1 h, 1 µM [8] [%] | Activity (HepG2 [9]) | Activity (HepG2 [10]) | Activity (Mus musculus [11]) | Activity (Mus musculus [12]) | Activity (Mus musculus [13]) | Activity (Mus musculus [14]) | Activity (Mus musculus [15]) | also measured |
| --- | --- | --- | --- | --- | --- | --- | --- | --- | --- | --- | --- | --- | --- | --- | --- | --- | --- | --- | --- | --- | --- |
| Cc1nc2ccc3c(=O)cc(-c4ccc(N5CCCC5)cc4)oc3c2[nH]1 | 86.3 | 0.03 | 66.1 | 32 | 8.7 | 57.7 | 4.5 | 73.6 | 43.3 | 40.5 | Stable | 92.2 | 25.4 | Non-toxic | Non-toxic | Active | Non-toxic | 45% | Active | Active | Activity [16]: Active; Activity [17]: Active; Activity (Mus musculus [18]): Active |
| O=c1cc(-c2ccc(N3CCCC3)cc2)oc2c1ccc1cc[nH]c12 | 97 | 0.07 | 75.9 | 81.6 | 7.2 | 90 | 3.4 | 52.9 | 18.7 | 48.1 | Unstable | 79.6 | 1.2 | Non-toxic | Non-toxic | Active | Non-toxic | inactive | Active | Active | Activity [16]: Active; Activity [17]: Active; Activity (Mus musculus [18]): Active |
